Key:
[1] = tested on: mouse intestinal epithelium; assay: IHC of cleaved PARP1 and Ki67 in mouse intestine; assay type: in vivo; details: mice of the BCM2665 experiment
Procedure, shortened: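 NSG mice carried BCM2665 breast cancer PDX. Mice were euthanized the day after the last dose. Intestine was IHC-stained for cleaved PARP1 (10× objective), with percent positive cells determined by image analysis. Ki67 IHC was done on intestinal epithelium (20× objective).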

BCM3107 TNBC PDX = assay: Patient-derived xenograft in NSG mice; assay type: in vivo, mouse; details: 5D4 40 mg/kg i.p. twice weekly; talazoparib 0.5 mg/kg daily × 5 per week
BCM2665 PDX = assay: IHC of cleaved PARP1 in PDX tumors; assay type: in vivo, mouse
Procedure, shortened: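 Tumors were taken the day after the last dose for cleaved PARP1 IHC. Percent positive cells was scored on twelve 10× images from three xenografts per group.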

[2] = ref [1]; cited from earlier work

Cn1ncnc1[C@H]1c2n[nH]c(=O)c3cc(F)cc(c23)N[C@@H]1c1ccc(F)cc1 [talazoparib]
apoptosis and Ki67 staining in mouse intestinal epithelium [1]: neither induced apoptosis nor affected Ki67 staining
tumor response, single agent (BCM3107 TNBC PDX): resistant
apoptosis in PDX (PARP-1 cleavage, IHC) (BCM2665 PDX): only had mild proapoptotic effect

O=C(O)CN(CC(=O)O)Cc1cc2c(cc1O)Oc1cc(O)c(CN(CC(=O)O)CC(=O)O)cc1C21OC(=O)c2ccccc21 [calcein]
membrane permeability [2]: lacks membrane permeability

CNCc1ccc(-c2[nH]c3cc(F)cc4c3c2CCNC4=O)cc1 [rucaparib]
viability of nontransformed hepatocytes (AML12 mouse hepatocytes): did not elicit any effect

From publication PMC10622895 (Proceedings of the National Academy of Sciences of the …, 2023)
